Cneo AK release: causes C. neoformans cell lysis; 0.2% of 360,000 active; lysis activity, % at 15 µM; adenylate kinase release luminescence, 4 h; normalised: neutral wells 0, clomiphene wells 100;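 active = mean lysis activity across replicates of at least 80%, whatever share of replicates individually reach that level; inactive = mean lysis activity below 80%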
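Test system: log-phase Cryptococcus neoformans yeast cells; Quantity: yeast cell density of 5 × 10^6 cells/mL; Buffer or medium: YPD; Doses: single compound concentration per well; Timing: 4 h at 37 °C static, read 1 h later; Measured by: AK luminescence; Read-out basis: lysis from increased AK signal; Control set: Clomiphene as positive control.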
C2C12 statin: suppressors of simvastatin-induced myotoxicity in C2C12 myotubes; 0.78% of 330,000 active; ATP luminescence, 48 h; scaled: DMSO 0, geranylgeraniol control 100; rescue of ATP level, % at 7.49 µM;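 active = mean ATP rescue above about 67%, or every replicate alone reaching that limit, limit read from the data, passing the limit was not always enough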;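 also: myotubes were challenged with 10 µM simvastatin during compound exposure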
PDI inh: blocks human protein disulfide isomerase activity | 0.052% of 350,000 active | P07237 | AID 588391 | PDI insulin aggregation turbidity, A650, 90 min | inhibition, % at 10 µM;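 active = mean inhibition across replicates of 30% or more, whatever share of single replicates reach that level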
Target sequence (P07237 whole entry, looked up): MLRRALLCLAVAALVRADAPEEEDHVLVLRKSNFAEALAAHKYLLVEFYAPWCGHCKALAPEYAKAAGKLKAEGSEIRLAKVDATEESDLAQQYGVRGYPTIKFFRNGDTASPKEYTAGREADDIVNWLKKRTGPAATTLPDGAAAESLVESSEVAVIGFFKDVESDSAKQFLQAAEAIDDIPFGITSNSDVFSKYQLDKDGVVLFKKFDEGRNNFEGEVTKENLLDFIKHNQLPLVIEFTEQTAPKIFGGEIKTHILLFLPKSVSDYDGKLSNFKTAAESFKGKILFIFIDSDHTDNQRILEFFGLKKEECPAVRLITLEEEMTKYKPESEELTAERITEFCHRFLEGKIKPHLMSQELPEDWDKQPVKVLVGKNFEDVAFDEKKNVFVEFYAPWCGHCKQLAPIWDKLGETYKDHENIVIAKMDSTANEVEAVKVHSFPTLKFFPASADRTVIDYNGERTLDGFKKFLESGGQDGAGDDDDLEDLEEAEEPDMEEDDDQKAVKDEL
ERp5 block: inhibitors of human ERp5; Q15084; inhibition, % at 9.99 µM; 0.05% of 350,000 active; ERp5 insulin aggregation, absorbance 650 nm, 90 min;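 active = mean replicate inhibition above about 25%, with every replicate also reaching it, limit read from the data, passing the limit was not always enough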
CFTR F508del cor: CFTR F508del correction in bronchial cells | 0.36% of 350,000 active | activity (quench increase), % at 7.58 µM | CFBE cells, YFP halide quenching; stimulated with forskolin plus potentiator P3; % fluorescence drop versus neutral controls;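 active = mean added fluorescence quench of at least 8% versus neutral control, with both replicates also reaching 8%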;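 also: cells transiently co-express mutant CFTR-F508del with the halide-sensitive YFP; corrector assay measuring rescue of mutant channel to the surface after 24 h compound exposure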
DENV2 CPE rescue: protects cells from dengue virus 2 cytopathic effect; DENV2-infected cells, cytopathic effect rescue, plate reader; CPE inhibition, % at 9.99 µM; 1.7% of 350,000 active; AID 651640; in the data active = CPE inhibition above about 20%, passing the limit was not always enough; tested in BHK-21 cells;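 also: 0% = median of neutral control wells and 100% = median of positive control wells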
Numbers without * were called inactive; · = no result given. In the library only some 2.3% were active in any assay of this set; here they are far more common.

SMILES	Cneo AK release	C2C12 statin	PDI inh	ERp5 block	CFTR F508del cor	DENV2 CPE rescue
CN1CCCCN2[C@H](CO)[C@H](c3ccc(C4=CCCC4)cc3)[C@H]2C1	4	-1	·	-1	-2	29*
C[C@H](CO)N1C[C@H](C)[C@H](CN(C)C(=O)NC2CCCCC2)Oc2ccc(NS(=O)(=O)c3ccc(F)cc3)cc2C1=O	-12	-7	·	2	1	-5
COc1ccccc1-c1cccc(-c2nc(C(=O)N3CCOCC3)cc3c2[C@H](CCO)N([S@@](=O)C(C)(C)C)C3)c1	-8	-1	·	2	-1	-1
CCOC(=O)N1CCC(NC(=O)c2ccc3c(c2)N=C(C)c2c(C)ccc(C)c2S3)CC1	0	-48	-1	7	11*	-1
O=C(C[C@@H]1C[C@@H]2c3cc(NC(=O)c4cccnc4)ccc3O[C@@H]2[C@H](CO)O1)NCC(F)(F)F	-1	1	·	1	-4	-1
C[C@@H]1CN([C@@H](C)CO)C(=O)Cc2cc(NC(=O)CCCCCC(=O)Nc3ccccc3N)ccc2O[C@@H]1CN(C)Cc1ccc2c(c1)OCO2	-4	38	·	3	-2	60*
CC(C)NC(=O)N(C)C[C@@H]1OCc2cn(nn2)CCCC(=O)N([C@@H](C)CO)C[C@@H]1C	·	-17	·	·	-1	·
CCC(=O)Nc1ccc2c(c1)C(=O)N(C)[C@H]1CC[C@H](CC(=O)N[C@@H](C)c3ccccc3)O[C@@H]1CO2	2	9	·	-1	-2	-5
CO[C@@H]1CN(C)C(=O)c2cc(NS(=O)(=O)Cc3ccccc3)ccc2OC[C@H](C)NC[C@@H]1C	-1	10	·	0	-3	0
N#Cc1cc(-c2ccccc2)nnc1Sc1ccc(Cl)cc1	0	113*	6	·	·	·
COc1ccc(S(=O)(=O)N(C)C[C@@H]2OCCCC[C@H](C)Oc3ccc(NC(=O)CCC(F)(F)F)cc3C(=O)N([C@@H](C)CO)C[C@@H]2C)cc1	-2	·	·	-1	2	-2
C[C@@H]1CCCCO[C@@H](CN(C)C(=O)C2CCCCC2)[C@H](C)CN([C@@H](C)CO)C(=O)c2cc(NC(=O)Nc3ccc(C(F)(F)F)cc3)ccc2O1	3	·	·	-1	-1	-3
COc1ccc2c3c(n(C)c2c1)[C@@H](CO)N(C(=O)C1CC1)CC31CCN(C(=O)c2ccncc2)CC1	·	·	·	-1	3	13
CO[C@H]1CN(C)C(=O)c2ccc(NC(=O)Nc3cccc(F)c3)cc2OC[C@@H](C)N(C(=O)Nc2c(C)noc2C)C[C@@H]1C	0	5	·	-4	1	25*
O=C(CSc1ncn(-c2ccccc2)n1)Nc1ccc2c(c1)OCCO2	3	101*	-5	·	·	·
O=C(C[C@@H]1CC[C@@H]2[C@H](COC[C@H](O)CN2Cc2ccc(Cl)cc2)O1)NCc1cccc(F)c1	2	36	·	-2	6	10
O=C(C[C@@H]1CC[C@@H]2[C@H](COC[C@@H](O)CN2S(=O)(=O)c2ccc(Cl)cc2)O1)NCCN1CCCC1	4	2	·	2	4	27*
O=C1NC(=O)/C(=C/c2cc3c(cc2Br)OCO3)S1	2	-9	-5	4	3	22*
N#Cc1ccc(-c2ccc3c(c2)[C@H]2[C@H](CCN2S(=O)(=O)c2ccccc2F)[C@H](CO)N3)cc1	9	-39	·	·	-5	-25
COc1ccc(CNC(=O)c2c(O)c3cccc4c3n(c2=O)CCC4)cc1	-3	2	-3	·	·	·
C[C@@H]1CCCCO[C@@H](CN(C)Cc2ccc(C(=O)Nc3ccccc3N)cc2)[C@@H](C)CN([C@H](C)CO)C(=O)c2cc(NS(=O)(=O)c3cccs3)ccc2O1	·	·	·	70*	-3	-1
C[C@H]1CN([C@@H](C)CO)C(=O)c2cccc(NC(=O)CCCCCC(=O)Nc3ccccc3N)c2O[C@@H]1CN(C)S(=O)(=O)c1ccc(F)cc1	·	·	·	6	2	-9
Cc1ccc(S(=O)(=O)N2CCN(S(=O)(=O)c3cccs3)CC2)cc1	3	-2	-7	1	-2	-4
Cc1ccc(S(=O)(=O)N[C@@H]2CC[C@@H](CCNC(=O)C3CCCC3)O[C@H]2CO)cc1	-1	0	·	2	1	-2
CCOC1=C2CN(S(=O)(=O)c3ccc(C)cc3)C(c3ccc(CC)cc3)CC2N(S(=O)(=O)c2ccc(C)cc2)C(c2ccc(CC)cc2)C1 (stereo not drawn)	·	·	·	-4	0	-5

Source: PubChem (Broad Institute)
